Measurements as given in ChEMBL document CHEMBL1145483, “A Candida albicans petite mutant strain with uncoupled oxidative phosphorylation overexpresses MDR1 and has diminished susceptibility to fluconazole and voriconazole” (2007).
In brackets after ≈: the same amount, converted by molar mass.

How the values were obtained:
Assay type in all cases: functional
[1] = system: Candida albicans; assay: Antimicrobial activity against Candida albicans SC5314 after 24 hrs by broth macrodilution method; conditions: SC5314, 24 h
Summary of the method: (§1)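 MICs were determined by standard broth macrodilution following the NCCLS M27-A yeast reference method, with readings at 24 h and 48 h. Strains were parental SC5314 and P5, a petite mutant with uncoupled oxidative phosphorylation recovered from SC5314 after serial passage through mouse spleens.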

[2] = system: Candida albicans; assay: Antimicrobial activity against Candida albicans P5 after 24 hrs by broth macrodilution method; conditions: P5, 24 h; summary of the method: as §1
[3] = system: Candida albicans; assay: Antimicrobial activity against Candida albicans SC5314 after 48 hrs by broth macrodilution method; conditions: SC5314, 48 h; summary of the method: as §1
[4] = system: Candida albicans; assay: Antimicrobial activity against Candida albicans P5 after 48 hrs by broth macrodilution method; conditions: P5, 48 h; summary of the method: as §1
[5] = system: Candida albicans; assay: Ratio of MIC for Candida albicans P5 mutant to MIC for Candida albicans SC5314
Summary of the method: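 The ratio is the P5 MIC divided by the SC5314 MIC, with both MICs obtained by standard broth macrodilution (NCCLS M27-A yeast reference method) and read at 24 h and 48 h. P5 is a petite mutant of SC5314 with uncoupled oxidative phosphorylation.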

| Compound | MIC [1] [µg/mL] | MIC [2] [µg/mL] | MIC [3] [µg/mL] | MIC [4] [µg/mL] | Ratio [5] |
| --- | --- | --- | --- | --- | --- |
| C[C@@H]1[C@H](O)[C@@H](C)/C=C/C=C/C=C/C=C/C=C/C=C/C=C/[C@H](O[C@@H]2O[C@H](C)[C@@H](O)[C@H](N)[C@@H]2O)C[C@@H]2O[C@](O)(C[C@@H](O)C[C@@H](O)[C@H](O)CC[C@@H](O)C[C@@H](O)CC(=O)O[C@H]1C)C[C@H](O)[C@H]2C(=O)O [AMPHOTERICIN B] | 0.06 (≈ 0.0649 µM) | 0.06 (≈ 0.0649 µM) | 0.125 (≈ 0.135 µM) | 0.125 (≈ 0.135 µM) | – |
| CCCCNC(=O)n1c(NC(=O)OC)nc2ccccc21 [BENOMYL] | 20 (≈ 68.9 µM) | 20 (≈ 68.9 µM) | 20 (≈ 68.9 µM) | 20 (≈ 68.9 µM) | – |
| C[C@H]1CCC/C=C/[C@@H]2C[C@H](O)C[C@H]2[C@H](O)/C=C/C(=O)O1 [BREFELDIN A] | 4 (≈ 14.3 µM) | 16 (≈ 57.1 µM) | 8 (≈ 28.5 µM) | 32 (≈ 114 µM) | – |
| C/C=C/C/C=C/CCC(=O)[C@H]1O[C@H]1C(N)=O [CERULENIN] | 2 (≈ 8.96 µM) | 4 (≈ 17.9 µM) | 2 (≈ 8.96 µM) | 8 (≈ 35.8 µM) | – |
| C[C@@H]1C[C@@H]([C@H](O)CC2CC(=O)NC(=O)C2)C(=O)[C@@H](C)C1 [CYCLOHEXIMIDE] | 400 (≈ 1420 µM) | 400 (≈ 1420 µM) | 400 (≈ 1420 µM) | 800 (≈ 2840 µM) | – |
| OC(Cn1cncn1)(Cn1cncn1)c1ccc(F)cc1F [FLUCONAZOLE] | 0.125 (≈ 0.408 µM) | 1 (≈ 3.27 µM) | 0.125 (≈ 0.408 µM) | 1 (≈ 3.27 µM) | 8 |
| CN(C)c1ccc(C(=C2C=CC(=[N+](C)C)C=C2)c2ccc(N(C)C)cc2)cc1.[Cl-] [GENTIAN VIOLET] | 0.2 | 0.2 | 0.4 | 0.4 | – |
| CCC(C)n1ncn(-c2ccc(N3CCN(c4ccc(OC[C@H]5CO[C@](Cn6cncn6)(c6ccc(Cl)cc6Cl)O5)cc4)CC3)cc2)c1=O (stereo not given in full) [ITRACONAZOLE] | 0.016 (≈ 0.0227 µM) | 0.016 (≈ 0.0227 µM) | 0.016 (≈ 0.0227 µM) | 0.016 (≈ 0.0227 µM) | – |
| CC(=O)N1CCN(c2ccc(OC[C@H]3CO[C@](Cn4ccnc4)(c4ccc(Cl)cc4Cl)O3)cc2)CC1 [KETOCONAZOLE] | 0.064 (≈ 0.12 µM) | 0.064 (≈ 0.12 µM) | 0.064 (≈ 0.12 µM) | 0.064 (≈ 0.12 µM) | – |
| CC/N=c1\cc2oc3cc(NCC)c(C)cc3c(-c3ccccc3C(=O)OCC)c-2cc1C.Cl [RHODAMINE 6G HYDROCHLORIDE] | 8 | 8 | 8 | 8 | – |
| Cc1cc(C)nc(NC(=O)NS(=O)(=O)c2ccccc2C(=O)O)n1 [SULFOMETURON] | 10 (≈ 28.5 µM) | 10 (≈ 28.5 µM) | 10 (≈ 28.5 µM) | 10 (≈ 28.5 µM) | – |
| C[C@@H](c1ncncc1F)[C@](O)(Cn1cncn1)c1ccc(F)cc1F [VORICONAZOLE] | 0.004 (≈ 0.0115 µM) | 0.032 (≈ 0.0916 µM) | 0.004 (≈ 0.0115 µM) | 0.032 (≈ 0.0916 µM) | 8 |
